# Results published in ChEMBL document CHEMBL1153011, “Mechanism of unusual formation of 3-(5-phenyl-3H-[1,2,4]dithiazol-3-yl)chromen-4-ones and 4-oxo-4H-chromene-3-carbothioic acid N-phenylamides and their antimicrobial evaluation” (2009).
# The source made the active and inactive calls. The rule behind the calls is not given here.
# Legend:
# Pseudomonas aeruginosa [1] = experiment: Antibacterial activity against Pseudomonas aeruginosa MTCC 741 at 1 x 10^-4 ug/ml after 24 hrs by disk diffusion assay; type: functional, organism-based
# Summary of the method: (§1)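 Disk diffusion. 100 µl of 4-h nutrient-broth cultures spread on Mueller Hinton agar. Compounds in DMSO (1/10) applied to 8 mm paper disks. After 24 h at 37 °C, growth-inhibition zone diameter measured. DMSO negative control; chloramphenicol and ciprofloxacin positive controls.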
# Shigella flexneri [2] = experiment: Antibacterial activity against Shigella flexneri MTCC 1457 at 1 x 10^-4 ug/ml after 24 hrs by disk diffusion assay; type: functional; details: MTCC 1457, 24 h, read-out: GI; summary of the method: as §1
# Aspergillus niger = experiment: Antifungal activity against Aspergillus niger MTCC 281 after 24 to 72 hrs by broth dilution method; type: functional
# Summary of the method: (§2)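 Fungi grown at 25 °C on Sabouraud dextrose agar. Compounds dissolved in DMSO (1/10) and tested at several concentrations in Sabouraud dextrose broth in tubes. Conidial suspension at final 1 × 10^5 CFU/ml, with growth and sterility control tubes. […] DMSO negative control; fluconazole positive control.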
# Staphylococcus aureus [3] = experiment: Antibacterial activity against Staphylococcus aureus MTCC 740 at 5 x 10^-5 ug/ml after 24 hrs by disk diffusion assay; type: functional; details: MTCC 740, 24 h, read-out: GI; summary of the method: as §1
# Pseudomonas aeruginosa [4] = experiment: Antibacterial activity against Pseudomonas aeruginosa MTCC 741 at 5 x 10^-5 ug/ml after 24 hrs by disk diffusion assay; type: functional, organism-based; summary of the method: as §1
# Escherichia coli [5] = experiment: Antibacterial activity against Escherichia coli MTCC 119 after overnight incubation by broth dilution method; type: functional
# Summary of the method: (§3)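 Bacteria grown at 37 °C on nutrient agar. Compounds dissolved in DMSO (1/10) and tested in twofold serial dilutions in Mueller Hinton broth in tubes. Inoculum was a McFarland-standardized suspension, final 5 × 10^5 CFU/ml, with growth and sterility control tubes. Incubation overnight at 37 °C. MIC read by OD600 as the lowest concentration with no turbidity. DMSO negative control; chloramphenicol and ciprofloxacin positive controls.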
# Escherichia coli [6] = experiment: Antibacterial activity against Escherichia coli MTCC 119 at 5 x 10^-5 ug/ml after 24 hrs by disk diffusion assay; type: functional; details: MTCC 119, 24 h, read-out: GI; summary of the method: as §1
# Staphylococcus aureus [7] = experiment: Antibacterial activity against Staphylococcus aureus MTCC 740 after overnight incubation by broth dilution method; type: functional; summary of the method: as §3
# Staphylococcus aureus [8] = experiment: Antibacterial activity against Staphylococcus aureus MTCC 740 at 1 x 10^-4 ug/ml after 24 hrs by disk diffusion assay; type: functional; details: MTCC 740, 24 h, read-out: GI; summary of the method: as §1
# Escherichia coli [9] = experiment: Antibacterial activity against Escherichia coli MTCC 119 at 2.5 x 10^-5 ug/ml after 24 hrs by disk diffusion assay; type: functional; details: MTCC 119, 24 h, read-out: GI; summary of the method: as §1
# Shigella flexneri [10] = experiment: Antibacterial activity against Shigella flexneri MTCC 1457 at 5 x 10^-5 ug/ml after 24 hrs by disk diffusion assay; type: functional; details: MTCC 1457, 24 h, read-out: GI; summary of the method: as §1
# Shigella flexneri [11] = experiment: Antibacterial activity against Shigella flexneri MTCC 1457 after overnight incubation by broth dilution method; type: functional; summary of the method: as §3
# Pseudomonas aeruginosa [12] = experiment: Antibacterial activity against Pseudomonas aeruginosa MTCC 741 at 2.5 x 10^-5 ug/ml after 24 hrs by disk diffusion assay; type: functional, organism-based; summary of the method: as §1
# Escherichia coli [13] = experiment: Antibacterial activity against Escherichia coli MTCC 119 at 1 x 10^-4 ug/ml after 24 hrs by disk diffusion assay; type: functional; details: MTCC 119, 24 h, read-out: GI; summary of the method: as §1
# Staphylococcus aureus [14] = experiment: Antibacterial activity against Staphylococcus aureus MTCC 740 at 2.5 x 10^-5 ug/ml after 24 hrs by disk diffusion assay; type: functional; details: MTCC 740, 24 h, read-out: GI; summary of the method: as §1
# Pseudomonas aeruginosa [15] = experiment: Antibacterial activity against Pseudomonas aeruginosa MTCC 741 after overnight incubation by broth dilution method; type: functional; summary of the method: as §3
# Geotrichum candidum = experiment: Antifungal activity against Geotrichum candidum MTCC 3993 after 24 to 72 hrs by broth dilution method; type: functional; summary of the method: as §2
# Shigella flexneri [16] = experiment: Antibacterial activity against Shigella flexneri MTCC 1457 at 2.5 x 10^-5 ug/ml after 24 hrs by disk diffusion assay; type: functional; details: MTCC 1457, 24 h, read-out: GI; summary of the method: as §1
# Candida tropicalis = experiment: Antifungal activity against Candida tropicalis MTCC 230 after 24 to 72 hrs by broth dilution method; type: functional; summary of the method: as §2
# Candida albicans = experiment: Antifungal activity against Candida albicans MTCC 227 after 24 to 72 hrs by broth dilution method; type: functional; summary of the method: as §2
Structure (SMILES),growth inhibition (GI) (Pseudomonas aeruginosa [1]),inhibition of growth at 0.0001 µg/mL (Shigella flexneri [2]),MIC (Aspergillus niger),inhibition of growth at 50 pg/mL (Staphylococcus aureus [3]),growth inhibition (GI) (Pseudomonas aeruginosa [4]),MIC (Escherichia coli [5]),inhibition of growth at 50 pg/mL (Escherichia coli [6]),MIC (Staphylococcus aureus [7]),inhibition of growth at 0.0001 µg/mL (Staphylococcus aureus [8]),inhibition of growth at 25 pg/mL (Escherichia coli [9]),inhibition of growth at 50 pg/mL (Shigella flexneri [10]),MIC (Shigella flexneri [11]),growth inhibition (GI) (Pseudomonas aeruginosa [12]),inhibition of growth at 0.0001 µg/mL (Escherichia coli [13]),inhibition of growth at 25 pg/mL (Staphylococcus aureus [14]),MIC (Pseudomonas aeruginosa [15]),MIC (Geotrichum candidum),inhibition of growth at 25 pg/mL (Shigella flexneri [16]),MIC (Candida tropicalis),MIC (Candida albicans)
O=c1c(C(=S)Nc2ccccc2)coc2ccccc12,inactive,100%,90 µg/mL,76.2%,inactive,62 µg/mL,85.5%,70 µg/mL,100%,38.5%,55.3%,92 µg/mL,inactive,100%,35.6%,inactive,–,–,–,–
O=c1c(C2N=C(c3ccccc3)SS2)coc2ccccc12 (stereo not given),inactive,100%,90 µg/mL,73.9%,inactive,88 µg/mL,56.7%,68 µg/mL,100%,24.8%,85.5%,58 µg/mL,inactive,100%,30.2%,inactive,32 µg/mL,44.3%,40 µg/mL,30 µg/mL
O=c1c(C(=S)Nc2ccccc2)coc2cc(Cl)ccc12,inactive,100%,80 µg/mL,43.6%,inactive,115 µg/mL,42.6%,125 µg/mL,81%,–,52.2%,96 µg/mL,inactive,87.6%,–,inactive,–,–,60 µg/mL,60 µg/mL
O=c1c(C2N=C(c3ccccc3)SS2)coc2cc(Cl)c(F)cc12 (stereo not given),inactive,100%,90 µg/mL,68.7%,inactive,350 µg/mL,14%,72 µg/mL,100%,–,98.5%,52 µg/mL,inactive,30.5%,32.9%,inactive,5 µg/mL,48.3%,28 µg/mL,40 µg/mL
O=C(O)c1cn(C2CC2)c2cc(N3CCNCC3)c(F)cc2c1=O [CIPROFLOXACIN],–,–,–,–,–,1.2 µg/mL,–,0.9 µg/mL,–,–,–,1.4 µg/mL,–,–,–,1.8 µg/mL,–,–,–,–
Cc1ccc2occ(C3N=C(c4ccccc4)SS3)c(=O)c2c1 (stereo not given),inactive,100%,150 µg/mL,92.7%,inactive,132 µg/mL,30%,54 µg/mL,100%,–,60.9%,82 µg/mL,inactive,72.5%,35%,inactive,95 µg/mL,21%,52 µg/mL,60 µg/mL
OC(Cn1cncn1)(Cn1cncn1)c1ccc(F)cc1F [FLUCONAZOLE],–,–,49 µg/mL,–,–,–,–,–,–,–,–,–,–,–,–,–,9 µg/mL,–,25 µg/mL,24 µg/mL
O=C(N[C@H](CO)[C@H](O)c1ccc([N+](=O)[O-])cc1)C(Cl)Cl [CHLORAMPHENICOL],–,–,–,–,–,2.5 µg/mL,–,13.6 µg/mL,–,–,–,5.6 µg/mL,–,–,–,2.7 µg/mL,–,–,–,–
O=c1c(C2N=C(c3ccccc3)SS2)coc2ccc(F)cc12 (stereo not given),inactive,100%,50 µg/mL,23.9%,inactive,120 µg/mL,12.3%,205 µg/mL,48.8%,–,62.3%,80 µg/mL,inactive,80.9%,–,inactive,32 µg/mL,28.4%,42 µg/mL,30 µg/mL
O=c1c(C(=S)Nc2ccccc2)coc2ccc(F)cc12,inactive,–,120 µg/mL,–,inactive,68 µg/mL,73.8%,–,–,–,–,–,inactive,100%,–,inactive,–,–,–,–
O=c1c(C(=S)Nc2ccccc2)coc2cc(Cl)c(Cl)cc12,inactive,100%,–,90.9%,inactive,64 µg/mL,78.3%,55 µg/mL,100%,20.4%,60.9%,62 µg/mL,inactive,100%,3.78%,inactive,–,8.82%,–,75 µg/mL
